Activity calls are given as the source filed them. The calls are words filed in the database; no cut-off is given here. Positions of bridges follow the written chain, without caps; N, C: chain ends. Non-standard residues stand in square brackets, D forms with d. Residues, ends and D or L forms follow the SMILES beside them. 2Nal = N[C@@H](Cc1ccc2ccccc2c1)C(=O)O; Pen = CC(C)(S)[C@H](N)C(=O)O
Columns and labels:
[1] = target: T1, C-X-C chemokine receptor type 4 (Homo sapiens, UniProt P61073); assay: Inhibition of anti-CXCR4 PE antibody clone 12G5 binding to CXCR4 in human CCRF-CEM cells preincubated for 30 mins followed by anti-CXCR4 PE antibody clone 12G5 addition measured after 30 mins by flow cytometric method; assay type: cell-based
T1 sequence (P61073 whole entry): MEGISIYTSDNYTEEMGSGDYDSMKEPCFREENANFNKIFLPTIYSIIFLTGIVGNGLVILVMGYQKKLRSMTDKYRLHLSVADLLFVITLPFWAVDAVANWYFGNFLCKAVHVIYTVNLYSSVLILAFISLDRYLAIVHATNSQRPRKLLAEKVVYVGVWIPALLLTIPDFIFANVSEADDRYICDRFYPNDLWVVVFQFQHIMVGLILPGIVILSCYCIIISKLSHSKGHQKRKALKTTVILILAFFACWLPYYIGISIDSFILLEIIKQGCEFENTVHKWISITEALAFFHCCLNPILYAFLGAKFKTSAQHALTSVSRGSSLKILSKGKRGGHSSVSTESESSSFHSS
Method in brief: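 5×10^5 CCRF-CEM cells (human T leukemia, CXCR4-overexpressing) were preincubated with peptide (10 pM–10 μM) in PBS with 0.2% BSA and 0.1% NaN3 for 30 min at 37 °C, 5% CO2. They were then labeled 30 min with anti-CXCR4 PE antibody (clone 12G5) and read by flow cytometry.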

[2] = target: T1, C-X-C chemokine receptor type 4; settings: 10 nM
[3] = target: T1, C-X-C chemokine receptor type 4; assay: Displacement of [125I]-CXCL12 from CXCR4 in human CCRF-CEM cells after 1 hr by gamma counting method; assay type: cell-based
Method in brief: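 CCRF-CEM cells suspended in binding buffer (PBS, 5 mM MgCl2, 1 mM CaCl2, 0.25% BSA, pH 7.4) with competitor from 10 pM to 10 μM and 60 pM 125I-CXCL12 (2200 Ci/mmol) tracer. Bound radioactivity counted on a γ counter after 1 h at 4 °C, expressed as percent of total counts. One-site fit gave IC50; mean ± SD of three experiments.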

[4] = target: T2, C-X-C chemokine receptor type 3 (Homo sapiens) (UniProt P49682); assay: Inhibition of anti-CXCR3 FITC antibody clone 1C6/clone 49801 binding to CXCR3 in human COLO205 cells at 0.01 to 10 uM preincubated for 30 mins followed by anti-CXCR3 FITC antibody clone 1C6/clone 49801 addition measured after 30 mins by flow cytometric method; assay type: cell-based
T2 sequence (whole entry): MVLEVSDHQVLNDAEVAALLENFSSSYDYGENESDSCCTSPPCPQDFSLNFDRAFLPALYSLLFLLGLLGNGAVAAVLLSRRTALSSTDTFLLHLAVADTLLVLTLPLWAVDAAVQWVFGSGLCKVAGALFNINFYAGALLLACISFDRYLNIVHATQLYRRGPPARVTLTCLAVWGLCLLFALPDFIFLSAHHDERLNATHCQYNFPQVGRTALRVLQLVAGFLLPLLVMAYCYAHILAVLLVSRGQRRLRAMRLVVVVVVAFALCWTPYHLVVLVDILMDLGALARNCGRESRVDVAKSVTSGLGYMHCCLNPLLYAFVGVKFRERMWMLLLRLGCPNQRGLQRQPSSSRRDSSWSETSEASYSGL
Method in brief: (§1)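 Selectivity runs: peptide preincubated 30 min at 37 °C, 5% CO2 in PBS with 0.2% BSA and 0.1% NaN3, then cells labeled with receptor antibody and read by flow cytometry. CXCR3: COLO205 colorectal cells, anti-CXCR3 FITC antibody. CXCR7: MCF-7 breast cells, anti-CXCR7 APC antibody (clone 11G8). Results given as mean ± SD.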

[5] = target: Atypical chemokine receptor 3 (Homo sapiens) (UniProt P25106); assay: Inhibition of anti-CXCR7 APC antibody clone 11G8 binding to CXCR7 in human MCF7 cells at 0.01 to 10 uM preincubated for 30 mins followed by anti-CXCR7 APC antibody clone 11G8 addition measured after 30 mins by flow cytometric method; assay type: cell-based; method in brief: as §1
Atypical chemokine receptor 3 (Homo sapiens), sequence (P25106 whole entry): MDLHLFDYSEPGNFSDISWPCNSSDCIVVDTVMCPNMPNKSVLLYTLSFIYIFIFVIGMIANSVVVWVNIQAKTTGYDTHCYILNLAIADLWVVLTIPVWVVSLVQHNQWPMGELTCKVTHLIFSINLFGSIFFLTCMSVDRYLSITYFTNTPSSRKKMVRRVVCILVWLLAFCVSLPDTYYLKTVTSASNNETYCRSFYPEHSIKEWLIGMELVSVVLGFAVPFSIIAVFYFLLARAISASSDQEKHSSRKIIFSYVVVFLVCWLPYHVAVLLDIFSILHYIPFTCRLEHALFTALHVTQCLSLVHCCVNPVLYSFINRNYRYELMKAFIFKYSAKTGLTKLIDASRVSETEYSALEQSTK

[6] = Metabolic stability in 90% human serum assessed as parent compound remaining at 1 mM measured at 15 mins by ESI-RP-HPLC method; assay type: ADME, cell-free; settings: read-out: Stability
Method in brief: (§2)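 Peptide water solution (1 mM, 10 μL) mixed with 90 μL human serum, giving 0.1 mM peptide in 90% serum, at 37 °C. Aliquots taken at 0, 15, 30, 60, 90 and 120 min. Proteins precipitated with ACN (0.1% TFA) and spun 12 000 rpm, 15 min, 4 °C. Supernatant run on ESI-RP-HPLC; relative amount from A230 peak integration.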

[7] = Metabolic stability in 90% human serum assessed as parent compound remaining at 1 mM measured at 30 mins by ESI-RP-HPLC method; assay type: ADME, cell-free; settings: read-out: Stability; method in brief: as §2
[8] = Metabolic stability in 90% human serum assessed as parent compound remaining at 1 mM measured at 60 mins by ESI-RP-HPLC method; assay type: ADME, cell-free; settings: read-out: Stability; method in brief: as §2
[9] = Metabolic stability in 90% human serum assessed as parent compound remaining at 1 mM measured at 90 mins by ESI-RP-HPLC method; assay type: ADME, cell-free; settings: read-out: Stability; method in brief: as §2
[10] = Metabolic stability in 90% human serum assessed as parent compound remaining at 1 mM measured at 120 mins by ESI-RP-HPLC method; assay type: ADME, cell-free; settings: read-out: Stability; method in brief: as §2
[11] = target: T1, C-X-C chemokine receptor type 4; settings: 1 to 100 nM
[12] = target: T1, C-X-C chemokine receptor type 4; settings: 10 nM; remark: listed apart in the source
[13] = target: T1, C-X-C chemokine receptor type 4; settings: 10 nM; remark: listed apart in the source
[14] = test system: Serum; assay: Drug level in 90% human serum treated with (4R,7S,10S,13S,16R)-16-((S)-2-((S)-2-amino-5-guanidinopentanamido)propanamido)-7,10-dibenzyl-13-(3-guanidinopropyl)-6,9,12,15-tetraoxo-1,2-dithia-5,8,11,14-tetraazacycloheptadecane-4-carboxylic acid at 1 mM after 15 mins by ESI-RP-HPLC method; assay type: ADME, cell-free; settings: 0.25 h, 1000 µM; method in brief: as §2
[15] = test system: Serum; assay: Drug level in 90% human serum treated with (4R,7S,10S,13S,16R)-16-((S)-2-((S)-2-amino-5-guanidinopentanamido)propanamido)-7,10-dibenzyl-13-(3-guanidinopropyl)-6,9,12,15-tetraoxo-1,2-dithia-5,8,11,14-tetraazacycloheptadecane-4-carboxylic acid at 1 mM after 30 mins by ESI-RP-HPLC method; assay type: ADME, cell-free; settings: 0.5 h, 1000 µM; method in brief: as §2

SMILES: CC(=O)N[C@@H](CCCNC(=N)N)C(=O)N[C@@H](C)C(=O)N[C@H]1C(=O)N[C@@H](CCCNC(=N)N)C(=O)N[C@@H](Cc2ccccc2)C(=O)N[C@@H](Cc2ccccc2)C(=O)N[C@H](C(=O)O)CSSC1(C)C
- IC50 [1]: > 10000 nM

SMILES: CC(=O)N[C@@H](CCCNC(=N)N)C(=O)N[C@@H](C)C(=O)N[C@@H]1CSSC(C)(C)[C@@H](C(=O)O)NC(=O)[C@H](Cc2ccccc2)NC(=O)[C@H](Cc2cccc3ccccc23)NC(=O)[C@H](CCCNC(=N)N)NC1=O
- IC50 [1]: 3690 nM

SMILES: CC(=O)N[C@@H](CCCNC(=N)N)C(=O)N[C@@H](C)C(=O)N[C@@H]1CSSC(C)(C)[C@@H](C(=O)O)NC(=O)[C@H](Cc2ccccc2)NC(=O)[C@H](Cc2ccc3ccccc3c2)NC(=O)[C@H](CCCNC(=N)N)NC1=O
- IC50 [1]: 22 nM

SMILES: CC(=O)N[C@@H](CCCNC(=N)N)C(=O)N[C@@H](C)C(=O)N[C@@H]1CSSC(C)(C)[C@@H](C(=O)O)NC(=O)[C@H](Cc2ccc([N+](=O)[O-])cc2)NC(=O)[C@H](Cc2ccccc2)NC(=O)[C@H](CCCNC(=N)N)NC1=O
- IC50 [1]: > 10000 nM

SMILES: CC(=O)N[C@@H](CCCNC(=N)N)C(=O)N[C@@H](C)C(=O)N[C@@H]1CSSC(C)(C)[C@@H](C(=O)O)NC(=O)[C@H](Cc2ccccc2)NC(=O)[C@H](Cc2ccc(Cl)cc2)NC(=O)[C@H](CCCNC(=N)N)NC1=O
- IC50 [1]: 70 nM

SMILES: CC(=O)N[C@@H](CCCNC(=N)N)C(=O)N[C@@H](C)C(=O)N[C@@H]1CSSC(C)(C)[C@@H](C(=O)O)NC(=O)[C@H](Cc2ccccc2)NC(=O)[C@H](Cc2cnc[nH]2)NC(=O)[C@H](CCCNC(=N)N)NC1=O
- IC50 [1]: > 10000 nM

SMILES: CC(=O)N[C@@H](CCCNC(=N)N)C(=O)N[C@@H](C)C(=O)N[C@@H]1CSSC(C)(C)[C@@H](C(=O)O)NC(=O)[C@H](Cc2ccccc2)NC(=O)[C@H](Cc2ccc([N+](=O)[O-])cc2)NC(=O)[C@H](CCCNC(=N)N)NC1=O
- IC50 [1]: 210 nM

SMILES: CC(=O)N[C@@H](CCCNC(=N)N)C(=O)N[C@@H](C)C(=O)N[C@@H]1CSSC(C)(C)[C@@H](C(=O)O)NC(=O)[C@H](Cc2cnc[nH]2)NC(=O)[C@H](Cc2ccccc2)NC(=O)[C@H](CCCNC(=N)N)NC1=O
- IC50 [1]: 6 nM

SMILES: CC(=O)N[C@@H](CCCNC(=N)N)C(=O)N[C@@H](C)C(=O)N[C@@H]1CSSC(C)(C)[C@@H](C(=O)O)NC(=O)[C@H](Cc2ccc3ccccc3c2)NC(=O)[C@H](Cc2ccccc2)NC(=O)[C@H](CCCNC(=N)N)NC1=O
- IC50 [1]: 1800 nM

SMILES: CC(=O)N[C@@H](CCCNC(=N)N)C(=O)N[C@@H](C)C(=O)N[C@@H]1CSSC(C)(C)[C@@H](C(=O)O)NC(=O)[C@H](Cc2ccc(O)cc2)NC(=O)[C@H](Cc2ccccc2)NC(=O)[C@H](CCCNC(=N)N)NC1=O
- IC50 [1]: 360 nM

SMILES: CC(=O)N[C@@H](CCCNC(=N)N)C(=O)N[C@@H](C)C(=O)N[C@H]1C(=O)N[C@@H](CCCNC(=N)N)C(=O)N[C@@H](Cc2ccccc2)C(=O)N[C@@H](Cc2ccccc2)C(=O)N[C@H](C(=O)O)C(C)(C)SSC1(C)C
- IC50 [1]: 1530 nM

SMILES: CC(=O)N[C@@H](CCCNC(=N)N)C(=O)N[C@@H](C)C(=O)N[C@@H]1CSSC(C)(C)[C@@H](C(=O)O)NC(=O)[C@H](Cc2ccccc2)NC(=O)[C@H](Cc2ccccc2)NC(=O)[C@H](CCCNC(=N)N)NC1=O
- IC50 [1]: 40 nM

SMILES: CC(=O)N[C@@H](CCCNC(=N)N)C(=O)N[C@@H](C)C(=O)N[C@@H]1CSSC(C)(C)[C@@H](C(=O)O)NC(=O)[C@H](Cc2ccccc2)NC(=O)[C@H](Cc2ccc(O)cc2)NC(=O)[C@H](CCCNC(=N)N)NC1=O
- IC50 [1]: 2140 nM

SMILES: CC(=O)N[C@@H](CCCNC(=N)N)C(=O)N[C@@H](C)C(=O)N[C@@H]1CSSC(C)(C)[C@@H](C(=O)O)NC(=O)[C@H](Cc2cccc3ccccc23)NC(=O)[C@H](Cc2ccccc2)NC(=O)[C@H](CCCNC(=N)N)NC1=O
- IC50 [1]: 180 nM

SMILES: CC(=O)N[C@@H](CCCNC(=N)N)C(=O)N[C@@H](C)C(=O)N[C@@H]1CSSC(C)(C)[C@@H](C(=O)O)NC(=O)[C@H](Cc2ccc(Cl)cc2)NC(=O)[C@H](Cc2ccccc2)NC(=O)[C@H](CCCNC(=N)N)NC1=O
- IC50 [1]: 1250 nM

SMILES: c1cc(CN2CCCNCCNCCCNCC2)ccc1CN1CCCNCCNCCCNCC1
- inhibition [2]: inactive

SMILES: CC(=O)N[C@@H](CCCNC(=N)N)C(=O)N[C@@H](C)C(=O)N[C@@H]1CSSC[C@@H](C(=O)O)NC(=O)[C@H](Cc2ccccc2)NC(=O)[C@H](Cc2ccccc2)NC(=O)[C@H](CCCNC(=N)N)NC1=O (Ac-RA[dC]RFFC-OH; disulfide 3-7)
- IC50 [1]: 53 nM
- IC50 [3]: 338 nM

SMILES: CC(=O)N[C@@H](CCCNC(=N)N)C(=O)N[C@@H](C)C(=O)N[C@@H]1CSSC(C)(C)[C@@H](C(=O)O)NC(=O)[C@H](Cc2cnc[nH]2)NC(=O)[C@H](Cc2ccc3ccccc3c2)NC(=O)[C@H](CCCNC(=N)N)NC1=O (Ac-RA[dC]R[2Nal]H[Pen]-OH; disulfide 3-7)
- IC50 [1]: 1.5 nM
- inhibition [4]: inactive
- inhibition [5]: inactive
- remaining at 0.25 h, 1000 µM [6]: 100%
- remaining at 0.5 h, 1000 µM [7]: 100%
- remaining at 1 h, 1000 µM [8]: 100%
- remaining at 1.5 h, 1000 µM [9]: 100%
- remaining at 2 h, 1000 µM [10]: 100%
- inhibition [11]: Active
- inhibition [12]: Active
- inhibition [13]: inactive

SMILES: C[C@H](N)C(=O)N[C@H]1CSSC[C@@H](C(=O)O)NC(=O)[C@H](Cc2ccccc2)NC(=O)[C@H](Cc2ccccc2)NC(=O)[C@H](CCCNC(=N)N)NC1=O (H-ACRFFC-OH; disulfide 2-6)
- Drug metabolism [14]: Metabolite_Detected

SMILES: N=C(N)NCCC[C@@H]1NC(=O)[C@@H](N)CSSC[C@@H](C(=O)O)NC(=O)[C@H](Cc2ccccc2)NC(=O)[C@H](Cc2ccccc2)NC1=O (H-CRFFC-OH; disulfide 1-5)
- Drug metabolism [15]: Metabolite_Detected

SMILES: C[C@H](NC(=O)[C@@H](N)CCCNC(=N)N)C(=O)N[C@H]1CSSC[C@@H](C(=O)O)NC(=O)[C@H](Cc2ccccc2)NC(=O)[C@H](Cc2ccccc2)NC(=O)[C@H](CCCNC(=N)N)NC1=O (H-RACRFFC-OH; disulfide 3-7)
- IC50 [1]: 6200 nM
- remaining at 0.25 h, 1000 µM [6]: 67%
- remaining at 0.5 h, 1000 µM [7]: 0%
- remaining at 1 h, 1000 µM [8]: 0%
- remaining at 1.5 h, 1000 µM [9]: 0%
- remaining at 2 h, 1000 µM [10]: 0%

Source: ChEMBL document CHEMBL4028895, “Structure-Activity Relationships and Biological Characterization of a Novel, Potent, and Serum Stable C-X-C Chemokine Receptor Type 4 (CXCR4) Antagonist” (J Med Chem, 2017)
